Data as given in ChEMBL document CHEMBL1649428, “An ABC transporter of Streptococcus pneumoniae involved in susceptibility to vancoresmycin and bacitracin” (2009).
Values after ≈ are worked out from the molar mass of the structure shown. Bridge positions count the residues as written; N and C are the ends. Square brackets hold non-standard residues; d marks the D form. Peptide text beside a SMILES is read from it. * marks the point of attachment. Ileψ(thiazoline)Cys = CC[C@H](C)[C@H](N)C1=N[C@H](C(=O)*)CS1; dOrn = NCCC[C@@H](N)C(=O)O

Assays:
Format in all cases: functional
Streptococcus pneumoniae [1] = experiment: Antimicrobial activity against Streptococcus pneumoniae VarG transformed with spr0813 C1744T mutant gene by agar dilution method
How it was run: (§1)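 Agar dilution MIC against the strain. Vancoresmycin was tested at 0.3 to 0.8 μg/ml in 0.05 μg/ml steps, diluted from a 0.5 mg/ml methanol stock kept at −20°C. Bacitracin was tested at 0.5 to 6 μg/ml in 0.2 μg/ml steps. Pneumococci are routinely grown at 37°C. MIC is the mean of three independent experiments.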

Streptococcus pneumoniae [2] = experiment: Antimicrobial activity against Streptococcus pneumoniae R6 transformed with DNA containing spr0813 C1744T::aphIII mutant gene selected after kanamycin exposure by agar dilution method; how it was run: as §1
Streptococcus pneumoniae [3] = experiment: Antimicrobial activity against Streptococcus pneumoniae R6 by agar dilution method; how it was run: as §1
Streptococcus pneumoniae [4] = experiment: Antimicrobial activity against Streptococcus pneumoniae R6 transformed with DNA containing spr0813 C1744T mutant gene selected after drug exposure by agar dilution method; how it was run: as §1
Streptococcus pneumoniae [5] = experiment: Antimicrobial activity against Streptococcus pneumoniae R6 transformed with DNA containing spr0813 C1744T mutant gene selected after vancoresmycin exposure by agar dilution method; how it was run: as §1
Streptococcus pneumoniae [6] = experiment: Antimicrobial activity against kanamycin-resistant and spr0811-spr0813::aphIII deficient Streptococcus pneumoniae VarG by agar dilution method; how it was run: as §1
Streptococcus pneumoniae [7] = experiment: Antimicrobial activity against copY and cyl deficient Streptococcus pneumoniae VarE mutant by agar dilution method
Streptococcus pneumoniae [8] = experiment: Antimicrobial activity against copY and cyl deficient Streptococcus pneumoniae VarF mutant by agar dilution method
Streptococcus pneumoniae [9] = experiment: Antimicrobial activity against kanamycin-resistant and spr0811-spr0813::aphIII deficient Streptococcus pneumoniae R6 by agar dilution method; how it was run: as §1
Streptococcus pneumoniae [10] = experiment: Antimicrobial activity against copY and cyl deficient Streptococcus pneumoniae VarA mutant by agar dilution method

SMILES	MIC (Streptococcus pneumoniae [1])	MIC (Streptococcus pneumoniae [2])	MIC (Streptococcus pneumoniae [3])	MIC (Streptococcus pneumoniae [4])	MIC (Streptococcus pneumoniae [5])	MIC (Streptococcus pneumoniae [6])	MIC (Streptococcus pneumoniae [7])	MIC (Streptococcus pneumoniae [8])	MIC (Streptococcus pneumoniae [9])	MIC (Streptococcus pneumoniae [10])
CC[C@H](C)[C@H](N)C1=N[C@H](C(=O)N[C@@H](CC(C)C)C(=O)N[C@H](CCC(=O)O)C(=O)N[C@H](C(=O)N[C@H]2CCCCNC(=O)[C@H](CC(N)=O)NC(=O)[C@@H](CC(=O)O)NC(=O)[C@H](Cc3cnc[nH]3)NC(=O)[C@@H](Cc3ccccc3)NC(=O)[C@H]([C@@H](C)CC)NC(=O)[C@@H](CCCN)NC2=O)[C@@H](C)CC)CS1 [BACITRACIN] ({Ileψ(thiazoline)Cys}-L[dE]IK[dOrn]I[dF]H[dD]N; lactam 4-C)	1 µg/mL (≈ 0.703 µM)	1 µg/mL (≈ 0.703 µM)	4.8 µg/mL (≈ 3.37 µM)	1 µg/mL (≈ 0.703 µM)	1 µg/mL (≈ 0.703 µM)	1 µg/mL (≈ 0.703 µM)	5.2 µg/mL (≈ 3.65 µM)	5.2 µg/mL (≈ 3.65 µM)	1 µg/mL (≈ 0.703 µM)	5.2 µg/mL (≈ 3.65 µM)
C/C(=C\CC(O)CC(O)CCC(C)C(O)C(C)C(O)CCCC(O)C(C)C(O)/C(C)=C/C(C)C(=O)/C(C)=C/C(O)C(O)CC(O)CC(OC1OC(C)C(O)C(N)C1O)C(C)CCC(O)CC(O)CCC(C)C(O)C(C)C(O)C(C)C)C(=O)C1=C(O)/C(=C/C(C)C)N(C)C1=O (centres undefined) [VANCORESMYCIN]	0.5 µg/mL (≈ 0.372 µM)	0.5 µg/mL (≈ 0.372 µM)	0.4 µg/mL (≈ 0.298 µM)	0.5 µg/mL (≈ 0.372 µM)	–	0.4 µg/mL (≈ 0.298 µM)	0.7 µg/mL (≈ 0.521 µM)	0.65 µg/mL (≈ 0.484 µM)	0.4 µg/mL (≈ 0.298 µM)	0.7 µg/mL (≈ 0.521 µM)
